CHRM4 PAM = potentiates acetylcholine response at human M4 receptor; AID 624126; 0.4% of 360,000 active; CHO-K1 hM4/Gqi5, Fluo-8 calcium fluorescence, ACh EC20; 0% = ACh EC20, 100% = maximal ACh; activation, % at 3 µM;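 active = activation above its plate's cutoff, the mean activation of sample wells plus 3 SD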
CHRM5 PAM = positive allosteric modulators of human muscarinic M5 receptor. P08912. CHO-K1 hM5, Fluo-8 calcium, ACh EC20 PAM; 0% = ACh EC20, 100% = ACh EC100. activation, % at 3 µM. 0.3% of 360,000 active. AID 624038;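 active = activation above the run cutoff, the mean activation of all test compounds plus 3 SD, cut at about 18% in these data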
Target sequence (P08912 whole entry, looked up): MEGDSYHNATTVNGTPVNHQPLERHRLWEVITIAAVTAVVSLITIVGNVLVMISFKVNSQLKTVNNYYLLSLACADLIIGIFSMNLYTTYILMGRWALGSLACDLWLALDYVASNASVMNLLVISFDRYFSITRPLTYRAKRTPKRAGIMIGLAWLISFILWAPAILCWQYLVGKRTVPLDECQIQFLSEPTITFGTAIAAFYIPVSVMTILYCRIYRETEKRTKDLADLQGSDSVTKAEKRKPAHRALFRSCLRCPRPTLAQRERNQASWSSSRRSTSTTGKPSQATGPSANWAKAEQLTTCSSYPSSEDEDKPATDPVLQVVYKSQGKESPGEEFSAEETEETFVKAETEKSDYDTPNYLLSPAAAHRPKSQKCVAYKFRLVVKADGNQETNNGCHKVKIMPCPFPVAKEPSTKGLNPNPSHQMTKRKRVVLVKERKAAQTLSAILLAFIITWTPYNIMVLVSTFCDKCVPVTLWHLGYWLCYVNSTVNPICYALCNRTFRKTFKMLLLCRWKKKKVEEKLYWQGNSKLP
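System: CHO-K1 cell line with stable human muscarinic M5 receptor expression | Also added: EC20 acetylcholine as agonist stimulus | Compound: One concentration, 3 µM final (nominal) | Timing: Fluo-8 loading 80 min at 37 °C plus 30 min room temperature | Measured by: Fluo-8 calcium dye fluorescence, kinetic read | Read-out basis: % activation, ACh-normalized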
CHRM4 agonist = CHRM4 agonism in calcium assay | CHO-K1 hM4/Gqi5, Fluo-8 calcium fluorescence; vehicle 0%, full acetylcholine response 100% | 0.14% of 360,000 active | activation, % at 3 µM | P08173 | AID 624127;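 active = activation above the run mean over all test wells plus 3 SD, cut at about 32% in these data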;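 also: peak over basal fluorescence ratio per well then scaled between controls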
M5 antag = antagonists of human muscarinic M5 receptor (CHRM5); AID 624040; inhibition, % at 3 µM; 0.59% of 360,000 active; CHO-hM5 cells, Fluo-8 calcium fluorescence, ACh EC80;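 active = inhibition above a per-plate cutoff, the mean of that plate's test compounds plus 3 SD, cut at about 27% in these data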
CHRM5 agonist = agonists of human muscarinic M5 receptor (CHRM5); P08912; CHO-K1 hM5 cells, Fluo-8 calcium fluorescence; 0% DMSO wells, 100% maximal acetylcholine response; activation, % at 3 µM; 0.19% of 360,000 active; AID 624037;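 active = activation above the run's mean over test compounds plus 3 SD, cut at about 23% in these data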;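 also: signal is peak over basal fluorescence ratio across the kinetic read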
M4 antag = CHRM4 antagonism in calcium assay | 0.73% of 360,000 active | inhibition, % at 3 µM | CHO-hM4 cells, ACh EC80, Fluo-8 calcium fluorescence;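 active = inhibition above its plate's cutoff, the mean inhibition of sample wells plus 3 SD, cut at about 27% in these data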
Numbers stand for hits. Hits are enriched below; roughly 1.8% of the tested compounds scored in any of these assays.

`Cc1cccc(N2CC(O)(c3cccs3)[N+]3=C2CCCC3)c1C` (stereo not given) gave CHRM4 PAM inactive, CHRM5 PAM inactive, CHRM4 agonist inactive, M5 antag inactive, CHRM5 agonist inactive and M4 antag 29.6.
`Cc1ccc(CNC(=O)CN(C)S(=O)(=O)c2ccc(F)cc2)cc1` gave CHRM4 PAM inactive, CHRM5 PAM 19.5, CHRM4 agonist inactive, M5 antag inactive, CHRM5 agonist inactive and M4 antag inactive.
`Nc1nc(N)nc(-c2cc(O)ccc2O)n1` gave CHRM4 PAM inactive, CHRM5 PAM inactive, CHRM4 agonist inactive, M5 antag inactive, CHRM5 agonist inactive and M4 antag inactive.
Cc1ccc2c(c1)[C@H]1[C@H](CO2)[C@H](c2ccccc2)[C@]2(C)C(=O)N(Cc3ccc(F)cc3)CC(=O)N12 was read as CHRM4 PAM inactive, CHRM5 PAM inactive, CHRM4 agonist inactive, M5 antag inactive, CHRM5 agonist 24.4 and M4 antag inactive.
Screening O=C(C(Cl)Cl)N1CC2CCC(CC2)C1 returned CHRM4 PAM inactive, CHRM5 PAM 18.4, CHRM4 agonist inactive, M5 antag inactive, CHRM5 agonist inactive and M4 antag inactive.
`Cn1nc(OC(=O)Nc2cccc(Cl)c2)cc1C(F)(F)F` gave CHRM4 PAM inactive, CHRM5 PAM inactive, CHRM4 agonist inactive, M5 antag 27, CHRM5 agonist inactive and M4 antag inactive.
For CCNC(=O)C1(C)CCN(C(=O)c2ccc(C)c(F)c2)C1 (stereo not given) the results were CHRM4 PAM inactive, CHRM5 PAM inactive, CHRM4 agonist inactive, M5 antag inactive, CHRM5 agonist inactive and M4 antag inactive.
O=C1CCC(=O)N1N1C(=O)C2C3c4ccccc4C(c4ccccc43)C2C1=O (stereo not given) was read as CHRM4 PAM inactive, CHRM5 PAM 22, CHRM4 agonist inactive, M5 antag inactive, CHRM5 agonist inactive and M4 antag inactive.
`COc1cccc(C(=O)NCCN2CCC(n3c(=O)[nH]c4ccccc43)CC2)c1` gave CHRM4 PAM inactive, CHRM5 PAM inactive, CHRM4 agonist inactive, M5 antag inactive, CHRM5 agonist inactive and M4 antag inactive.
For N#C/C(=C/c1ccc(N2CCCCC2)o1)C(=O)Nc1ccc(Cl)cc1 the results were CHRM4 PAM inactive, CHRM5 PAM inactive, CHRM4 agonist 170, M5 antag 55, CHRM5 agonist 56 and M4 antag 45.
For Cc1[nH]c(=O)c(C#N)c(C)c1CCC(=O)Nc1cc(S(C)(=O)=O)ccc1Cl the results were CHRM4 PAM 20, CHRM5 PAM inactive, CHRM4 agonist inactive, M5 antag inactive, CHRM5 agonist inactive and M4 antag inactive.
Screening NC(=O)c1ccccc1N/C=C/C(=O)c1ccc(Cl)cc1Cl returned CHRM4 PAM inactive, CHRM5 PAM 47.2, CHRM4 agonist inactive, M5 antag inactive, CHRM5 agonist inactive and M4 antag inactive.
Screening CC(C)C(C)NC(=O)CN1C(=O)NC2(CCCc3ccccc32)C1=O (stereo not given) returned CHRM4 PAM inactive, CHRM5 PAM inactive, CHRM4 agonist inactive, M5 antag inactive, CHRM5 agonist inactive and M4 antag inactive.
`Cc1ccc(-n2ncc3c(N4CCCC4)ncnc32)c(C)c1` gave CHRM4 PAM inactive, CHRM5 PAM inactive, CHRM4 agonist inactive, M5 antag inactive, CHRM5 agonist inactive and M4 antag inactive.
For O=[N+]([O-])c1cc2c(cc1Br)-c1ccccc1C2 the results were CHRM4 PAM inactive, CHRM5 PAM inactive, CHRM4 agonist inactive, M5 antag inactive, CHRM5 agonist inactive and M4 antag inactive.
`COc1cc(C=O)ccc1OCCCOc1ccccc1[N+](=O)[O-]` gave CHRM4 PAM inactive, CHRM5 PAM inactive, CHRM4 agonist inactive, M5 antag inactive, CHRM5 agonist inactive and M4 antag inactive.
Screening c1ccc2c(c1)OCC(CNc1ncnc3sccc13)O2 (stereo not given) returned CHRM4 PAM inactive, CHRM5 PAM inactive, CHRM4 agonist inactive, M5 antag 35.3, CHRM5 agonist inactive and M4 antag inactive.
CN(Cc1ccon1)C(=O)c1ccc2nc(Cc3cccc(Cl)c3)oc2c1 was read as CHRM4 PAM inactive, CHRM5 PAM 19, CHRM4 agonist inactive, M5 antag inactive, CHRM5 agonist inactive and M4 antag inactive.
Screening O=C(NCCN1CCCC1)c1ccc(Cn2c(=S)[nH]c3ccc(Br)cc3c2=O)cc1 returned CHRM4 PAM inactive, CHRM5 PAM inactive, CHRM4 agonist inactive, M5 antag inactive, CHRM5 agonist 46 and M4 antag inactive.
CCOC(=O)C1(C)CCCN1C(=O)c1ccc(N(C)C)cc1 (stereo not given) was read as CHRM4 PAM inactive, CHRM5 PAM inactive, CHRM4 agonist inactive, M5 antag inactive, CHRM5 agonist inactive and M4 antag inactive.
For Cc1ccc2nc(SCC(=O)N3CCCCC3)nc(=O)n2c1 the results were CHRM4 PAM inactive, CHRM5 PAM inactive, CHRM4 agonist inactive, M5 antag inactive, CHRM5 agonist inactive and M4 antag inactive.
O=C(CN1C(=O)NC2(CCCC2)C1=O)NCc1ccccc1 was read as CHRM4 PAM inactive, CHRM5 PAM inactive, CHRM4 agonist inactive, M5 antag inactive, CHRM5 agonist inactive and M4 antag inactive.
For COc1ccc(N2CCN(C3CCCN(Cc4cccc(OC)c4)C3)CC2)cc1 (stereo not given) the results were CHRM4 PAM inactive, CHRM5 PAM inactive, CHRM4 agonist inactive, M5 antag inactive, CHRM5 agonist inactive and M4 antag inactive.
COc1ccc(-n2nnnc2C(CCc2ccccc2)N2CCN(C/C=C/c3ccccc3)CC2)cc1 (stereo not given) was read as CHRM4 PAM inactive, CHRM5 PAM inactive, CHRM4 agonist inactive, M5 antag inactive, CHRM5 agonist inactive and M4 antag inactive.
Screening COC(=O)c1ccc(NC(=S)NC2CCCCC2C)cc1 (stereo not given) returned CHRM4 PAM inactive, CHRM5 PAM inactive, CHRM4 agonist inactive, M5 antag 29, CHRM5 agonist inactive and M4 antag inactive.
CN(C)CC#CCC(O)(c1ccccc1)c1ccccc1 was read as CHRM4 PAM inactive, CHRM5 PAM inactive, CHRM4 agonist inactive, M5 antag inactive, CHRM5 agonist inactive and M4 antag inactive.
`CCOc1ccc(NC(=O)CCn2c(=S)oc3ccccc32)cc1` gave CHRM4 PAM 27, CHRM5 PAM inactive, CHRM4 agonist inactive, M5 antag inactive, CHRM5 agonist inactive and M4 antag inactive.
For CC(C)(C)NC(=O)NC(=O)COC(=O)C1=COCCO1 the results were CHRM4 PAM inactive, CHRM5 PAM 36, CHRM4 agonist inactive, M5 antag inactive, CHRM5 agonist inactive and M4 antag inactive.

Source: PubChem BioAssay (The Scripps Research Institute Molecular Screening Center)
